Measured values gathered from unrelated publications.
Compare with care: the assays were run in different laboratories. Converted amounts (≈) assume the structure as drawn.

CC(C)C(=O)OCc1cc2[nH]c(=S)n(Cc3cncc(C(N)=S)c3)c(=O)c2cc1Cl has an MIC90 of 18 µM (≈ 8.33 µg/mL) (Mycobacterium tuberculosis; microbial growth; H37RV).
The IC50 of Cc1cccc(NC(=O)c2sc3nc(-c4cccs4)cc(C(F)(F)F)c3c2N)c1C is reported as greater than 100 µM (HepG2; cell growth or viability; 72 h).
NC(=S)c1ccc(Cn2c(=S)[nH]c3ccc(Cl)cc3c2=O)cn1 has an MIC90 of greater than 100 µM (Mycobacterium tuberculosis; microbial growth; H37RV).
For COc1ccc(-c2cc(C(F)(F)F)c3c(N)c(C(=O)Nc4ccc(C)cc4C)sc3n2)cc1, the IC50 was greater than 100 µM (HepG2; cell growth or viability; 72 h).
The IC50 of N=C(CC(O)c1cc2c(F)cc(F)cc2c2cc(C(F)(F)F)ccc12)NC1CC(F)(F)C1 (stereo not shown) is reported as 7.2 µM (HepG2; cell growth or viability, neutral red; 24 h).
For CCCc1ccc(CNc2cc(-c3ccccn3)nc3nncn23)cc1, the MIC was greater than 100 µM (Mycobacterium tuberculosis; microbial growth; H37RV).
For O=c1c2nc(Cl)ccc2[nH]c(=S)n1Cc1cccnc1, the MIC90 was greater than 100 µM (Mycobacterium tuberculosis; microbial growth; H37RV).
The IC50 of N.N.[Cl][Pt][Cl] is reported as 2.76 µM (Ramos; cell growth or viability, ATP luminescence; 72 h).
O=c1c2cc(Cl)ccc2[nH]c(=S)n1Cc1ccc(-c2nnn[nH]2)nc1 gave an MIC90 of 87.4 µM (≈ 32.5 µg/mL) (Mycobacterium tuberculosis; microbial growth; H37RV).
N=C(CC(O)c1cc2c(F)cc(F)cc2c2cc(C(F)(F)F)ccc12)N1CCC(F)(F)CC1 (stereo not shown) has an IC50 of 15.7 µM (HepG2; cell growth or viability, neutral red; 24 h).
CC(CNc1cc(-c2ccccn2)nc2nncn12)c1ccccc1 (stereo not shown) gave an IC90 of 35 µM (Mycobacterium tuberculosis; microbial growth; H37RV).
The IC50 of CCCCN(CCCC)C(=N)CC(O)c1cc2c(F)cc(F)cc2c2cc(C(F)(F)F)ccc12 (stereo not shown) is reported as 16.6 µM (HepG2; cell growth or viability, neutral red; 24 h).
The IC50 of COc1ccc(-c2cc(C(F)(F)F)c3c(N)c(C(=O)NC4COC4)sc3n2)cc1 is reported as greater than 100 µM (HepG2; cell growth or viability; 72 h).
Cc1cc(F)cc(C)c1NC(=N)CC(O)c1cc2c(F)cc(F)cc2c2cc(C(F)(F)F)ccc12 (stereo not shown) has an IC50 of 6.3 µM (HepG2; cell growth or viability, neutral red; 24 h).
With O=c1c2cc(Cl)c(CO)cc2[nH]c(=S)n1Cc1cncnc1 the MIC90 was 3.23 µM (≈ 1.08 µg/mL) (Mycobacterium tuberculosis; microbial growth; H37RV).
With COc1ccc(-c2cc(C(F)(F)F)c3c(N)c(C(=O)NC(C)C4CCCCC4)sc3n2)cc1 (stereo not shown) the IC50 was greater than 100 µM (HepG2; cell growth or viability; 72 h).
The MIC of Clc1ccc(CCNc2cc(-c3ccccn3)nc3cc(Br)nn23)cc1 is reported as 36 µM (≈ 15.4 µg/mL) (Mycobacterium tuberculosis; microbial growth; H37RV).
For COC1CN(C(=O)c2sc3ncccc3c2N)C1, the IC50 was greater than 100 µM (HepG2; cell growth or viability; 72 h).
N#Cc1ccc(NC(=N)CC(O)c2cc3c(F)cc(F)cc3c3cc(C(F)(F)F)ccc23)cc1 (stereo not shown) has an IC50 of greater than 25 µM (HepG2; cell growth or viability, neutral red; 24 h).
For CN(C)CCC(c1cccnc1)n1c(=S)[nH]c2ccc(Cl)cc2c1=O (stereo not shown), the MIC90 was greater than 100 µM (Mycobacterium tuberculosis; microbial growth; H37RV).
For COc1ccc(-c2cc(C(F)(F)F)c3c(N)c(C(=O)N4CCCCC4)sc3n2)cc1, the IC50 was greater than 100 µM (HepG2; cell growth or viability; 72 h).
The MIC90 of O=c1c2cc(Cl)ccc2[nH]c(=S)n1Cc1ccc(-c2ccccc2)nc1 is reported as greater than 100 µM (Mycobacterium tuberculosis; microbial growth; H37RV).
The MIC of FC(F)(F)Oc1ccc(CCNc2cc(-c3ccccn3)nc3nncn23)cc1 is reported as 4 µM (≈ 1.6 µg/mL) (Mycobacterium tuberculosis; microbial growth; H37RV).
For Nc1c(C(=O)NCc2ccccc2)sc2nc(-c3ccccc3)ccc12, the IC50 was greater than 100 µM (HepG2; cell growth or viability; 72 h).
For NC(=O)c1cc2[nH]c(=S)n(Cc3cccnc3)c(=O)c2cc1Cl, the MIC90 was 7.1 µM (≈ 2.46 µg/mL) (Mycobacterium tuberculosis; microbial growth; H37RV).
